According to ChEMBL document CHEMBL1153426, “A structure-based approach to ligand discovery for 2C-methyl-D-erythritol-2,4-cyclodiphosphate synthase: a target for antimicrobial therapy” (J Med Chem, 2009):

Assay: Binding affinity to Escherichia coli BL21 (DE3) IspF at 10 degC in pH 7 sodium phosphate buffer by SPR binding assay; call rule not given here
Outline: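 Recombinant E. coli IspF expressed in BL21(DE3), >95% pure, amine-coupled to CM5 chip at ~100 μg/mL in 10 mM acetate pH 5.5 (4500–5500 RU). Ligands 0.1 μM–10 mM in 50 mM sodium phosphate pH 7, 2 mM MgCl, 30 μL/min, 10 °C; triplicate injections, blank-subtracted.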

SMILES | Kd | Kd (read-out: Kd) [mM]
O=C(O)CCCC(=O)Nc1ccc2c(c1)OCO2 | Not Active | 
NC(=O)CSc1cc(N)nc(N)n1 | Not Active | 
Nc1nnc(-c2nonc2N)o1 | Not Active | 
Nc1ccn([C@H]2O[C@@H](CO)[C@H]3OP(=O)(O)O[C@H]32)c(=O)n1 (mixture of isomers) |  | 20.5
